# Screening data from PubChem BioAssay.
# Rows were chosen to be rich in hits. Some 4.9% of all compounds tested hit in one or more screens of this group.
# CHT block = inhibits the human high affinity choline transporter. hit rate 0.86% among 310,000. B-score at 10 µM. AID 488975. Q9GZV3. CHT-expressing cells, membrane potential dye, choline response; stronger effect = lower value;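 active = B-score over 3 SD under the library average, and starting fluorescence ratio not unusually high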;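 note: choline stimulus applied at its EC90 after an EC20 pre-addition; B-score computed on integrated fluorescence ratio after choline addition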
# Target sequence (Q9GZV3 whole entry, looked up): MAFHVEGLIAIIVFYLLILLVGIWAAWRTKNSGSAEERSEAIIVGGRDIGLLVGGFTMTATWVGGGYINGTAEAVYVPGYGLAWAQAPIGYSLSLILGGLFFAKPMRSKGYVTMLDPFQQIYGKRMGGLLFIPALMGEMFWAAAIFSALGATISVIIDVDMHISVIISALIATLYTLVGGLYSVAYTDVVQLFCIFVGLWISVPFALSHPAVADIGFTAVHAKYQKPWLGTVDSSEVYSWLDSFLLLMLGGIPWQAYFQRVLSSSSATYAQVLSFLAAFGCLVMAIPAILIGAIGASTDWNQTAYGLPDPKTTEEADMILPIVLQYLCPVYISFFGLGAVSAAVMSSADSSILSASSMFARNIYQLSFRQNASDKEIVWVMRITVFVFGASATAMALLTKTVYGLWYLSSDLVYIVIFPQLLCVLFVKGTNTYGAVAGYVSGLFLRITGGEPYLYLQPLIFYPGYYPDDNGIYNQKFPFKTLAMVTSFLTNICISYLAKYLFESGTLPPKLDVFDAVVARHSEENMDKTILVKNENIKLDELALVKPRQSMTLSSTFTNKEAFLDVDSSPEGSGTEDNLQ
# HSF1 inhib = HSF1 inhibition; hit rate 0.77% among 300,000; activity change, negative = inhibition, % at 7.5 µM (by protocol); NIH3T3-HGL HSE-luciferase, MG132-induced, luminescence 8 h; stronger effect = lower value;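 active = more than half of replicate wells show activity change below -50%, luminescence cut by over half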;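 note: luciferase reports HSF-1 transcriptional activity via heat shock element; 0% = median of DMSO wells and -100% = zero luminescence signal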
# Lipid droplet = hepatic lipid droplet formation modulation. hit rate 0.4% among 240,000. AML12 mouse hepatocytes, oleate lipid droplets, BODIPY imaging. AID 1656. inhibition, % at 6.5 µM;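 active = lipid droplet intensity inhibited by at least 50%, with more than 500 cells counted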
#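 material = mouse AML12 hepatocyte cell line, fixed after treatment | also added = 100 µM oleic acid challenge | doses = compound at 6.5 µM only | schedule = overnight exposure | technique = Image-based BODIPY and DAPI two-channel analysis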
# HSF-1 act = increases HSF-1 driven luciferase reporter signal; NIH3T3-HGL HSF-1 luciferase reporter, MG132, 8 h; 100% = twice DMSO control signal; activation, % at 9 µM; hit rate 1.7% among 300,000; AID 504408;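 active = mean replicate activation of at least 50% with a set share of replicates each reaching 50%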;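 note: 0% = median of the neutral control wells and 100% = twice that signal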
# PHOSPHO1 block = PHOSPHO1 (human) inhibition | Q8TCT1 | recombinant PHOSPHO1, absorbance phosphatase assay | inhibition, % at 13.3 µM | AID 1565 | hit rate 1.1% among 290,000; in the data active = inhibition above about 60%
# CHT PAM = allosteric activators of human choline transporter CHT | Q9GZV3 | CHT-expressing cells, membrane potential dye, choline EC20; stronger effect = higher value; LV-AA mutant CHT in HEK293 cells | B-score at 10 µM | hit rate 0.49% among 310,000 | AID 488977;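 active = initial fluorescence not abnormally high and integrated response B-score, plate-corrected, over 3 SD above library mean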
# CHT act confirm = human CHT activation, confirmatory screen | shares compounds with CHT PAM | CHT-expressing cells, membrane potential dye fluorescence (FDSS); % of choline EC20–EC90 response window; HEK293 expressing CHT LV-AA mutant; choline added at its EC20 | AID 504833 | hit rate 91% among 2,500 | activation, % at 10 µM;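 active = primary screen active, with duplicate mean activation above negative control mean plus 3 SD, cut at about 11% in these data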
# HEK293 MP dye = activity in parental HEK293 cells lacking CHT. shares compounds with CHT PAM. ratio readout change at 10 µM, hits read low. hit rate 62% among 2,500. membrane potential dye fluorescence (FDSS); measured after EC20 choline addition. AID 623908;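 active = duplicate-averaged ratio beyond 3 SD from buffer wells, up or down, though filed actives are nearly all decreases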
# Numbers without * were called inactive; i = inactive; nt = no result given; ! = a repeat was not active.
SMILES,CHT block,HSF1 inhib,Lipid droplet,HSF-1 act,PHOSPHO1 block,CHT PAM,CHT act confirm,HEK293 MP dye
Cc1ccc(C(C(=O)NCC2CCCO2)N(C(=O)c2snc(C(N)=O)c2N)c2ccc3c(c2)OCCO3)cc1 (configuration not stated),i,-3.8,-2.7,-4.1,36.0,i,nt,nt
O=C(Nc1nnc(S(=O)(=O)N2CCCC2)s1)c1cccc([N+](=O)[O-])c1,i,4.4,-6.2,0.1,38.2,i,nt,nt
O=c1nc2ccccn2c2ccc(S(=O)(=O)N3CCCCC3)cc12,i,1.7,4.0,3.0,4.3,i,nt,nt
COc1ccc(C(=O)C(C)[n+]2ccc(C)c3ccccc32)cc1[N+](=O)[O-] (configuration not stated),i,-5.0,-0.3,3.5,23.5,6.53*,42.6*,-39.8*
c1ccc(C[n+]2ccc3ccccc3c2)cc1,i,-1.3,nt,-9.6,nt,6.31*,42.7*,-48.2*
Cc1ccccc1Nc1c(-c2cccnc2)nc2ccccn12,i,6.3,0.6,26.8,27.4,7.53*,49.7*,-51.1*
COC(=O)CNC(c1ccccc1)c1cc(C)ccc1NC(=O)c1cccc(Cl)c1 (configuration not stated),i,13.9,-30.4,19.2,8.4,6.89*,42.8*,i
Cc1ccc(CS(=O)Cc2ccc(C(=O)N3CCN(C4CCCCC4)CC3)o2)cc1 (configuration not stated),i,-0.7,-5.7,-20.6,20.7,i,nt,nt
Cc1ccc(S(=O)(=O)n2c3ccc(Cl)cc3c3nc(C)sc32)cc1,nt,-31.9,-30.3,-46.8,-17.3,nt,nt,nt
COc1ccccc1CN(C(=O)Cc1cccs1)C(C(=O)NC1CCCC1)c1ccncc1 (configuration not stated),i,11.2,nt,38.4,22.4,i,0.3,i
Cc1cc(C(=O)CCC(=O)Nc2ncccc2O)c(C)s1,i,6.0,nt,26.1,nt,i,nt,nt
CCCc1nnc(NC(=O)C(CC)OC(=O)c2cc(C)nc3ccccc23)s1 (configuration not stated),i,3.4,nt,-1.2,1.3,6.33*,22.0*,i
CC1=C(C(=O)Nc2ccccn2)C(c2ccc(Br)cc2)NC(=S)N1 (configuration not stated),i,31.0,-9.9,39.3,1.4,i,nt,nt
Cc1ccccc1Nc1c(-c2cccnc2)nc2ccc(Br)cn12,i,9.7,-9.3,9.5,16.2,i,nt,nt
Cc1ccc(-n2nnnc2SCn2nnc3ccccc3c2=O)c(C)c1,i,-5.2,-14.8,11.9,-9.3,i,nt,nt
COc1cc2nc(N3CCN(C(=O)c4ccco4)CC3)nc(N)c2cc1OC,i,-6.3,-2.1,2.3,-6.3,6.49*!,36.6*,-26.5*
Cc1cccc2nc(-c3cccnc3)c(Nc3ccccc3)n12,i,nt,1.7,nt,24.8,11.6*,27.6*,-29*
CCON1C(=O)CN(C(=O)OC)C1c1ccc(Cl)cc1Cl (configuration not stated),i,7.8,2.4,-3.3,2.9,i,2.2,i
C=CCOC(=O)c1cn(CC)c2nc(C)ccc2c1=O,i,-11.0,9.1,5.5,-10.1,10*,72.5*,-66.6*
c1ccc(CN2CCC(Nc3nc(-c4cccs4)nc4ccccc34)CC2)cc1,i,16.4,-2.0,26.5,-5.9,i,22.9*,-48.4*
Cc1ccn2c(NC(=O)c3ccccc3)c(-c3ccccc3)nc2c1,i,3.1,nt,31.2,34.3,i,30.5*,-48.3*
C[C@H]1C(=O)N(C)CCN1Cc1cn(C)nc1-c1ccc(Oc2ccccc2)cc1,i,-1.0,-7.5,8.6,23.0,i,nt,nt
O=C1c2ccccc2C(=O)N1CSc1nnc2c3ccccc3n(CCc3ccccc3)c2n1,i,3.5,6.6,7.0,7.8,i,nt,nt
Cc1noc(C)c1COc1ccccc1C(=O)N1CCN(S(=O)(=O)c2ccccc2C(F)(F)F)CC1,i,6.4,nt,4.7,nt,i,nt,nt
COc1ccc(N2C(=O)/C(=C\c3ccco3)N=C2SCC(=O)N(C(C)C)C(C)C)cc1Cl,i,17.2,-51.3,13.1,5.7,i,12.6*,i
SMILES,CHT block,HSF1 inhib,Lipid droplet,HSF-1 act,PHOSPHO1 block,CHT PAM,CHT act confirm,HEK293 MP dye
Cc1ccc2[nH]c(=O)c(C(c3nnnn3CC3CCCO3)N3CCc4ccccc4C3)cc2c1 (configuration not stated),i,3.6,-3.9,-1.8,-46.3,i,nt,nt
CC1CCC(C(C)C)C(OC(=O)C[n+]2cc(-c3ccc(Cl)cc3)n3c2CCC3)C1 (configuration not stated),i,-4.1,15.2,-5.8,22.5,13.9*,83.3*,i
CCn1cc(C(=O)OCC(=O)OC2CC(C)CCC2C(C)C)c(=O)c2ccc(C)nc21 (configuration not stated),i,-3.6,-0.6,-7.5,-10.4,i,30.9*,i
COc1ccc(N2CC(C(=O)Nc3nnc(SCCC4OCCO4)s3)CC2=O)cc1 (configuration not stated),i,2.0,0.2,13.6,-56.1,i,nt,nt
COc1ccc(C2Nc3ccccc3NC3=C2C(=O)CC(C)(C)C3)cc1O (configuration not stated),i,-5.6,2.2,-17.5,13.8,i,nt,nt
COc1ccc(-c2nnc(-c3cccnc3)o2)cc1OC,i,3.9,nt,8.9,-7.4,7.46*,30.8*,-32.3*
CCOC(=O)c1ccc2c(c1)n(CC)c(/C=C/N(C)c1ccccc1)[n+]2CC,i,-11.8,-60.0,-6.5,-27.0,7.43*,44.5*,-62.8*
c1cncc(Nc2nc(-c3ccncc3)cs2)c1,i,-2.5,nt,-4.0,-39.0,7.48*,46.1*,-48.9*
Nn1c(-c2ccccc2Cl)nnc1-c1ccccc1Cl,i,nt,-1.5,nt,-8.3,i,nt,nt
CC1CC(C)CN(S(=O)(=O)c2ccc(C(=O)N(c3ccccn3)C3CCCCC3)cc2)C1 (configuration not stated),i,-26.2,-3.4,-42.5,-2.4,i,20.9*,i
Nc1c(C(=O)NCc2ccc3c(c2)OCO3)c2nc3ccccc3nc2n1CCCN1CCOCC1,i,-11.0,nt,-29.5,-8.6,7.41*,11.6*,i
O=C(O)c1ccccc1NS(=O)(=O)c1ccc(NNC(=S)Nc2ccc(OC(F)F)cc2)c([N+](=O)[O-])c1,nt,-37.5,-2.2,-37.5,-28.5,nt,nt,nt
Cn1c(=O)c2c(nc(SCCN3CCCCC3)n2Cc2ccccc2)n(C)c1=O,i,-3.8,nt,-6.6,-0.3,i,46.3*,-59.3*
O=C(NNC(=S)Nc1cccc(Cl)c1)c1ccccc1OC(F)F,i,4.2,-4.0,37.3,-0.3,i,nt,nt
CC1(C)c2[nH]c3ccccc3c2C[C@H]2C(=O)N(Cc3ccccc3)C(=O)N21,i,1.0,nt,-9.4,nt,i,nt,nt
